According to ChEMBL document CHEMBL1123877, “Metabolic synthesis of arylacetic acid antiinflammatory drugs from arylhexenoic acids. 2. Indomethacin” (1987):

Key:
Rattus norvegicus [1] = experiment: Vocalization threshold value was measured in rat yeast induced hyperalgesia assay at a dose of 30 mg/kg for 1 hr.; format: functional
Outline: (§1)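 Female Sprague-Dawley rats, 50-60 g, groups of 10, fasted overnight. Brewer's yeast (5% in 0.1 mL) injected subplantar, then oral dosing in 1% methylcellulose. An air-driven piston (2 mm) presses the plantar surface of the normal and yeast-injected paws. The pressure that causes vocalization is read on a manometer in mmHg, tested 3 h after yeast. Normal vs inflamed paw compared by paired t test. Mean ± SEM.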

Rattus norvegicus [2] = experiment: Plasma drug level was measured in rat yeast induced hyperalgesia assay in presence of indomethacin at a dose of 30 mg/kg for 4 hr.; format: functional
Outline: (§2)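 Rats are bled after the yeast hyperalgesia test. 50 μL plasma is mixed with an equal volume of 0.1 N HCl and injected directly on a C-18 reverse-phase HPLC column. Eluent is methanol/0.01 M phosphate pH 4 (65:35), 1.5 mL/min, with UV detection at 254 nm. Parent compound and indomethacin are quantified against standard calibration. Mean ± SEM, n=10.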

Mus musculus [3] = experiment: Inhibition of phenylbenzoquinone writhing in mice was tested at the dose of 30 mg/kg for 2 hr; format: functional
Outline: (§3)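 Male CD-1 mice, 18-22 g, groups of 10, fasted overnight. Oral dose in 1% methylcellulose (0.1 mL/10 g) at set times before phenylbenzoquinone, 2.0 mg/kg ip. Writhes counted 5-15 min after PBQ. % inhibition = 100 − (drug mean/vehicle mean × 100).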

Rattus norvegicus [4] = experiment: Plasma drug level was measured in rat yeast induced hyperalgesia assay in presence of indomethacin at a dose of 30 mg/kg for 1 hr.; format: functional; outline: as §2
Rattus norvegicus [5] = experiment: (§4) Vocalization threshold value was measured in rat yeast induced hyperalgesia assay at a dose of 30 mg/kg for 8 hr.; format: functional; outline: as §1
Mus musculus [6] = experiment: Inhibition of phenylbenzoquinone writhing in mice was tested at the dose of 30 mg/kg for 1 hr; format: functional; outline: as §3
Rattus norvegicus [7] = experiment: Analgesic activity was measured in rat yeast induced hyperalgesia assay at a dose of 30 mg/kg for 4 hr.; format: functional
Outline: (§5)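 Female Sprague-Dawley rats, 50-60 g, groups of 10, fasted overnight. Brewer's yeast (5% in 0.1 mL) injected subplantar. Compound given orally in 1% methylcellulose, 0.1 mL/10 g. Each group tested once, always 3 h after yeast. An animal counts as analgesic if vocalization needs ≥25 mmHg on the inflamed paw. Result is percent of animals analgesic.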

Rattus norvegicus [8] = experiment: Plasma drug level was measured in rat yeast induced hyperalgesia assay in presence of indomethacin at a dose of 30 mg/kg for 8 hr.; format: functional; outline: as §2
Rattus norvegicus [9] = experiment: Plasma drug level was measured in rat yeast induced hyperalgesia assay in presence of drug 6 or 7 at a dose of 30 mg/kg for 4 hr.; format: functional; outline: as §2
Rattus norvegicus [10] = experiment: Analgesic activity was measured in rat yeast induced hyperalgesia assay at a dose of 30 mg/kg for 8 hr.; format: functional; outline: as §5
Mus musculus [11] = experiment: Inhibition of phenylbenzoquinone writhing in mice was tested at the dose of 30 mg/kg for 4 hr; format: functional; outline: as §3
Rattus norvegicus [12] = experiment: Plasma drug level was measured in rat yeast induced hyperalgesia assay in presence of drug 6 or 7 at a dose of 30 mg/kg for 1 hr.; format: functional; outline: as §2
Rattus norvegicus [13] = experiment: Vocalization threshold value was measured in rat yeast induced hyperalgesia assay at a dose of 10 mg/kg for 1 hr.; format: functional; outline: as §1
Rattus norvegicus [14] = experiment: Plasma drug level was measured in rat yeast induced hyperalgesia assay in presence of drug 6 or 7 at a dose of 30 mg/kg for 8 hr.; format: functional; outline: as §2
Mus musculus [15] = experiment: Inhibition of phenylbenzoquinone writhing in mice was tested at the dose of 30 mg/kg for 6 hr; format: functional; outline: as §3
Rattus norvegicus [16] = experiment: Analgesic activity was measured in rat yeast induced hyperalgesia assay at a dose of 30 mg/kg for 1 hr.; format: functional; outline: as §5
Rattus norvegicus [17] = experiment: Vocalization threshold value was measured in rat yeast induced hyperalgesia assay at a dose of 30 mg/kg for 4 hr.; format: functional; outline: as §1
Rattus norvegicus [18] = experiment: as §4; format: functional; remark: listed apart in the source
Rattus norvegicus [19] = experiment: Plasma drug level was measured in rat yeast induced hyperalgesia assay in presence of drug 6 or 7 at a dose of 30 mg/kg for 12 hr; format: functional; outline: as §2
Rattus norvegicus [20] = experiment: (§6) Vocalization threshold value was measured in rat yeast induced hyperalgesia assay at a dose of 10 mg/kg for 8 hr.; format: functional
Rattus norvegicus [21] = experiment: as §6; format: functional; outline: as §1; remark: listed apart in the source
Rattus norvegicus [22] = experiment: Plasma drug level was measured in rat yeast induced hyperalgesia assay in presence of indomethacin at a dose of 30 mg/kg for 12 hr.; format: functional; outline: as §2
Rattus norvegicus [23] = experiment: Analgesic activity was measured in rat yeast induced hyperalgesia assay at a dose of 10 mg/kg for 1 hr.; format: functional; outline: as §5
Rattus norvegicus [24] = experiment: Analgesic activity was measured in rat yeast induced hyperalgesia assay at a dose of 10 mg/kg for 8 hr.; format: functional; outline: as §5
Rattus norvegicus [25] = experiment: Analgesic activity was measured in rat yeast induced hyperalgesia assay at a dose of 30 mg/kg for 12 hr.; format: functional; outline: as §5
Rattus norvegicus [26] = experiment: (§7) Vocalization threshold value was measured in rat yeast induced hyperalgesia assay at a dose of 30 mg/kg for 24 hr.; format: functional
Rattus norvegicus [27] = experiment: Vocalization threshold value was measured in rat yeast induced hyperalgesia assay at a dose of 10 mg/kg for 6 hr.; format: functional; outline: as §1
Rattus norvegicus [28] = experiment: Vocalization threshold value was measured in rat yeast induced hyperalgesia assay at a dose of 30 mg/kg for 12 hr.; format: functional; outline: as §1
Rattus norvegicus [29] = experiment: Analgesic activity was measured in rat yeast induced hyperalgesia assay at a dose of 30 mg/kg for 24 hr.; format: functional; outline: as §5
Rattus norvegicus [30] = experiment: as §7; format: functional; outline: as §1; remark: listed apart in the source
Rattus norvegicus [31] = experiment: Analgesic activity was measured in rat yeast induced hyperalgesia assay at a dose of 10 mg/kg for 6 hr.; format: functional; outline: as §5
Rattus norvegicus [32] = experiment: Plasma drug level was measured in rat yeast induced hyperalgesia assay in presence of indomethacin at a dose of 30 mg/kg for 24 hr.; format: functional; outline: as §2
Rattus norvegicus [33] = experiment: Analgesic activity was measured in rat yeast induced hyperalgesia assay at a dose of 10 mg/kg for 24 hr.; format: functional; outline: as §5
Mus musculus [34] = experiment: Compound was tested for […] activity in mice after perorally administered at 1 hr; format: functional; conditions: po
Mus musculus [35] = experiment: Inhibition of phenylbenzoquinone writhing in mice was tested at the dose of 3 mg/kg for 1 hr; format: functional; outline: as §3
Rattus norvegicus [36] = experiment: (§8) Vocalization threshold value was measured in rat yeast induced hyperalgesia assay at a dose of 10 mg/kg for 4 hr.; format: functional
Rattus norvegicus [37] = experiment: as §8; format: functional; outline: as §1; remark: listed apart in the source
Rattus norvegicus [38] = experiment: Compound was tested for hyperalgesia activity in rats after perorally administered at 1 hr; conditions: po
Rattus norvegicus [39] = experiment: Analgesic activity was measured in rat yeast induced hyperalgesia assay at a dose of 10 mg/kg for 12 hr.; format: functional; outline: as §5
Rattus norvegicus [40] = experiment: Plasma drug level was measured in rat yeast induced hyperalgesia assay in presence of indomethacin at a dose of 10 mg/kg for 12 hr.; format: functional; outline: as §2
Mus musculus [41] = experiment: Inhibition of phenylbenzoquinone writhing in mice was tested at the dose of 3 mg/kg for 2 hr; format: functional; outline: as §3
Mus musculus [42] = experiment: Inhibition of phenylbenzoquinone writhing in mice was tested at the dose of 3 mg/kg for 4 hr; format: functional; outline: as §3
Rattus norvegicus [43] = experiment: Vocalization threshold value was measured in rat yeast induced hyperalgesia assay at a dose of 10 mg/kg for 12 hr.; format: functional; outline: as §1
Rattus norvegicus [44] = experiment: Analgesic activity was measured in rat yeast induced hyperalgesia assay at a dose of 10 mg/kg for 4 hr.; format: functional; outline: as §5
Rattus norvegicus [45] = experiment: Plasma drug level was measured in rat yeast induced hyperalgesia assay in presence of indomethacin at a dose of 10 mg/kg for 8 hr.; format: functional; outline: as §2
Rattus norvegicus [46] = experiment: Plasma drug level was measured in rat yeast induced hyperalgesia assay in presence of indomethacin at a dose of 10 mg/kg for 1 hr.; format: functional; outline: as §2
Rattus norvegicus [47] = experiment: Plasma drug level was measured in rat yeast induced hyperalgesia assay in presence of indomethacin at a dose of 10 mg/kg for 4 hr.; format: functional; outline: as §2
Rattus norvegicus [48] = experiment: Plasma drug level was measured in rat yeast induced hyperalgesia assay in presence of indomethacin at a dose of 10 mg/kg for 24 hr.; format: functional; outline: as §2
Rattus norvegicus [49] = experiment: Vocalization threshold value was measured in rat yeast induced hyperalgesia assay at a dose of 10 mg/kg for 24 hr.; format: functional; outline: as §1

Structure (SMILES): COc1ccc2c(c1)c(/C=C/CC(=O)O)c(C)n2C(=O)c1ccc(Cl)cc1
- Inflamed (Rattus norvegicus [1]): 14.2 mmHg
- Drug level (Rattus norvegicus [2]): <1 µg/mL
- Writhes (Mus musculus [3]): 28.6
- inhibition in vivo at 30 mg/kg (Mus musculus [3]): 32%
- Drug level (Rattus norvegicus [4]): <1 µg/mL
- Inflamed (Rattus norvegicus [5]): 21.6 mmHg
- Writhes (Mus musculus [6]): 34
- inhibition in vivo at 30 mg/kg (Mus musculus [6]): 19%
- Analgesic (Rattus norvegicus [7]): 30%
- Drug level (Rattus norvegicus [8]): <1 µg/mL
- Drug level (Rattus norvegicus [9]): 17 µg/mL
- Analgesic (Rattus norvegicus [10]): 30%
- Writhes (Mus musculus [11]): 23
- inhibition in vivo at 30 mg/kg (Mus musculus [11]): 46%
- Drug level (Rattus norvegicus [12]): 26 µg/mL
- Normal (Rattus norvegicus [13]): 25.8 mmHg
- Drug level (Rattus norvegicus [14]): 10 µg/mL
- Writhes (Mus musculus [15]): 29.5
- inhibition in vivo at 30 mg/kg (Mus musculus [15]): 28%
- Analgesic (Rattus norvegicus [16]): 10%
- Inflamed (Rattus norvegicus [17]): 20.2 mmHg
- Normal (Rattus norvegicus [17]): 23.4 mmHg
- Normal (Rattus norvegicus [18]): 25.4 mmHg

Structure (SMILES): COc1ccc2c(c1)c(/C=C/CCCC(=O)O)c(C)n2C(=O)c1ccc(Cl)cc1
- Inflamed (Rattus norvegicus [1]): 25.4 mmHg
- Normal (Rattus norvegicus [1]): 23 mmHg
- Drug level (Rattus norvegicus [2]): 2.2 µg/mL
- Writhes (Mus musculus [3]): 15.3
- inhibition in vivo at 30 mg/kg (Mus musculus [3]): 26%
- Drug level (Rattus norvegicus [19]): 1.1 µg/mL
- Normal (Rattus norvegicus [20]): 23.2 mmHg
- Inflamed (Rattus norvegicus [5]): 27.6 mmHg
- Inflamed (Rattus norvegicus [21]): 23.8 mmHg
- Writhes (Mus musculus [6]): 16.4
- inhibition in vivo at 30 mg/kg (Mus musculus [6]): 20%
- Drug level (Rattus norvegicus [22]): 2.2 µg/mL
- Analgesic (Rattus norvegicus [23]): 10%
- Analgesic (Rattus norvegicus [7]): 60%
- Analgesic (Rattus norvegicus [24]): 40%
- Drug level (Rattus norvegicus [8]): 2.1 µg/mL
- Analgesic (Rattus norvegicus [25]): 60%
- Drug level (Rattus norvegicus [9]): 24.1 µg/mL
- Inflamed (Rattus norvegicus [26]): 13 mmHg
- Analgesic (Rattus norvegicus [10]): 100%
- Writhes (Mus musculus [11]): 7.2
- inhibition in vivo at 30 mg/kg (Mus musculus [11]): 65%
- Inflamed (Rattus norvegicus [27]): 21.6 mmHg
- Normal (Rattus norvegicus [27]): 22 mmHg
- Inflamed (Rattus norvegicus [28]): 25 mmHg
- Normal (Rattus norvegicus [28]): 25.2 mmHg
- Analgesic (Rattus norvegicus [29]): 0%
- Normal (Rattus norvegicus [30]): 24.4 mmHg
- Inflamed (Rattus norvegicus [13]): 16.8 mmHg
- Normal (Rattus norvegicus [13]): 24 mmHg
- Drug level (Rattus norvegicus [14]): 6.1 µg/mL
- Analgesic (Rattus norvegicus [31]): 40%
- Analgesic (Rattus norvegicus [16]): 60%
- Drug level (Rattus norvegicus [32]): 1.6 µg/mL
- Inflamed (Rattus norvegicus [17]): 26 mmHg
- Normal (Rattus norvegicus [17]): 24.8 mmHg
- Normal (Rattus norvegicus [18]): 25.6 mmHg

Structure (SMILES): COc1ccc2c(c1)c(CC(=O)O)c(C)n2C(=O)c1ccc(Cl)cc1 [INDOMETHACIN]
- Analgesic (Rattus norvegicus [33]): 0%
- ED50 (Mus musculus [34]): 3 mg/kg
- Normal (Rattus norvegicus [20]): 28.4 mmHg
- Writhes (Mus musculus [35]): 4.8
- inhibition in vivo at 3 mg/kg (Mus musculus [35]): 89%
- Inflamed (Rattus norvegicus [36]): 32 mmHg
- Inflamed (Rattus norvegicus [21]): 28.4 mmHg
- Analgesic (Rattus norvegicus [23]): 70%
- Normal (Rattus norvegicus [37]): 26.8 mmHg
- ED50 (Rattus norvegicus [38]): 5 mg/kg
- Analgesic (Rattus norvegicus [39]): 0%
- Analgesic (Rattus norvegicus [24]): 40%
- Drug level (Rattus norvegicus [40]): 9.8 µg/mL
- Writhes (Mus musculus [41]): 38.3
- inhibition in vivo at 3 mg/kg (Mus musculus [41]): 16%
- Writhes (Mus musculus [42]): 32.9
- inhibition in vivo at 3 mg/kg (Mus musculus [42]): 28%
- Inflamed (Rattus norvegicus [43]): 15.6 mmHg
- Normal (Rattus norvegicus [43]): 24.4 mmHg
- Analgesic (Rattus norvegicus [44]): 100%
- Drug level (Rattus norvegicus [45]): 21 µg/mL
- Drug level (Rattus norvegicus [46]): 21 µg/mL
- Inflamed (Rattus norvegicus [13]): 30 mmHg
- Normal (Rattus norvegicus [13]): 27.9 mmHg
- Drug level (Rattus norvegicus [47]): 38 µg/mL
- Drug level (Rattus norvegicus [48]): 3.3 µg/mL
- Inflamed (Rattus norvegicus [49]): 16 mmHg
- Normal (Rattus norvegicus [49]): 22.4 mmHg
